One data set addresses Dipeptidyl peptidase 8 (Homo sapiens, UniProt Q6V1X1). Nature of the data set: Inhibition of DPP8.
The target of a further data set is Dipeptidyl peptidase 9 (Homo sapiens, UniProt Q86TI2). Nature of the data set: Inhibition of DPP9.
The nature of data set [1]: Plasma clearance in rat at 5 mg/kg, iv. It is filed as ADME, organism-based. Details: dose 5 mg/kg, route intravenous. A digest of the protocol: (§1)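 Rats (n = 6) dosed at 5 mg/kg by iv and po routes. Plasma clearance and steady-state volume of distribution were taken from iv dosing. Cmax (maximal concentration) and terminal half-life were taken from oral dosing. AUC and oral bioavailability (F) are also reported.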

A short description of data set [2]: Volume of distribution at steady state in rat at 5 mg/kg, iv. It counts as ADME, organism-based. More on the design: dose 5 mg/kg, route intravenous. The note with it: in vivo, read-out: Vss. A digest of the protocol: as §1
Data set [3] can be described thus: Cmax in rat at 5 mg/kg, po. The conditions noted are these: in vivo. More on the design: dose 5 mg/kg, route oral. It is filed as ADME, organism-based. A digest of the protocol:
as §1

The nature of data set [4]: Half life in rat at 5 mg/kg, po. It counts as ADME, organism-based. The conditions noted are these: in vivo. More on the design: dose 5 mg/kg, route oral. In short, it runs like this:
as §1

For another data set, the system named is Rattus norvegicus. Kind of data set: AUC in rat at 5 mg/kg, po. It counts as ADME, organism-based, Plasma. Details: dose 5 mg/kg, route oral. The conditions noted are these: in vivo. In short, it runs like this:
as §1

The nature of data set [5]: Oral bioavailability in rat at 5 mg/kg, po. It counts as ADME, organism-based. The conditions noted are these: in vivo. In short, it runs like this:
as §1

Dipeptidyl peptidase 8, sequence (Q6V1X1 whole entry): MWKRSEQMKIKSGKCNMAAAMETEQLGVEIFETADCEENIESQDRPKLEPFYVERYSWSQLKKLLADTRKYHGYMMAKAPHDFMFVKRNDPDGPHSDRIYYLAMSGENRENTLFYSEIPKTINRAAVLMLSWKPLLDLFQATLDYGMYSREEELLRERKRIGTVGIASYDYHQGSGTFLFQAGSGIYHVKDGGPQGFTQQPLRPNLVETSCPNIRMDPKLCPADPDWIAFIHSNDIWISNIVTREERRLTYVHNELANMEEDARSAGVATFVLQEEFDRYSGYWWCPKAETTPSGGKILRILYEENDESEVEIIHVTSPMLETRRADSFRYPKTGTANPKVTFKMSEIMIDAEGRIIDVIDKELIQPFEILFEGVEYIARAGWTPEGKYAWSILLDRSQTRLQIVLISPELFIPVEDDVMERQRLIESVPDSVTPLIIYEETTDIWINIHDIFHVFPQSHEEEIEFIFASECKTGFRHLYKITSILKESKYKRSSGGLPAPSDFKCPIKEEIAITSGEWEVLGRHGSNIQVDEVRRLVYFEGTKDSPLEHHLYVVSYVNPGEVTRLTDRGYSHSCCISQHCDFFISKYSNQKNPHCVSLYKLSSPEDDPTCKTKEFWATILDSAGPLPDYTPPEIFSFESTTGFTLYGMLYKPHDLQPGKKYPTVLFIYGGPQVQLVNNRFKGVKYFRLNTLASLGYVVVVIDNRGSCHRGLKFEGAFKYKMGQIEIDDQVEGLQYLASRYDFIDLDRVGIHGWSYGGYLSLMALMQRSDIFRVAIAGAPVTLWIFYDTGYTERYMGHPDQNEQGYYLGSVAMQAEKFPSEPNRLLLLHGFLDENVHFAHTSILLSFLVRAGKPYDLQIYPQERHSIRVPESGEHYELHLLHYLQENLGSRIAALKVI
Dipeptidyl peptidase 9, sequence (Q86TI2 whole entry): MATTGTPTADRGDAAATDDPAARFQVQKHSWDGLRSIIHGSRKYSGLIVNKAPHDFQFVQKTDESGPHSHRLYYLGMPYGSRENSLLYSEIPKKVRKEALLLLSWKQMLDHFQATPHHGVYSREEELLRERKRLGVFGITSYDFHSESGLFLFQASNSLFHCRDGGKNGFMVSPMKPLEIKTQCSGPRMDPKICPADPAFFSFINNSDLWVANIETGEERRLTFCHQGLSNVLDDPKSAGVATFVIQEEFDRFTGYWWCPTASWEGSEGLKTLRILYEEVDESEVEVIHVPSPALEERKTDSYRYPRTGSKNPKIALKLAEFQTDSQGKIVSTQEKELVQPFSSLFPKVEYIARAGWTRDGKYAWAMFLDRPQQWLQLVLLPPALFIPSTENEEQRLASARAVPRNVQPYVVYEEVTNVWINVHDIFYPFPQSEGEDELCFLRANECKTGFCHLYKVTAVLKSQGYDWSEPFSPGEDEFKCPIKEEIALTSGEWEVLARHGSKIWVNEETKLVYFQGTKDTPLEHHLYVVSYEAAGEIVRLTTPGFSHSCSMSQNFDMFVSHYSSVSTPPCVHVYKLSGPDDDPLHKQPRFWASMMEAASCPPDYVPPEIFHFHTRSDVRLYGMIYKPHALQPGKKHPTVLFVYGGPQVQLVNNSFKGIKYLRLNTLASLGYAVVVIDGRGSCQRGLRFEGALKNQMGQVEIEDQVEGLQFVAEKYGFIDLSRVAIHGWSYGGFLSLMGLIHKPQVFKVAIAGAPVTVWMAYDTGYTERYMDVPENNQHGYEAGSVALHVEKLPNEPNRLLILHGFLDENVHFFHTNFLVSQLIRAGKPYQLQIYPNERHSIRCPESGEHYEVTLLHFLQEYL

Broadly, the Ki is a measure of affinity in units of concentration, obtained from inhibition or displacement. What is called clearance is the volume of plasma or blood freed of the substance per unit of time. A higher clearance goes with efficient removal. A word on the Cmax: it is the highest concentration seen after dosing. For orientation: half-life means how long it takes for the measured level to halve. By AUC is commonly meant concentration integrated over time. Read a low AUC as low exposure. For orientation: bioavailability means dose-corrected exposure relative to a reference, in per cent. Low readings indicate little systemic uptake, high ones much systemic uptake. As for `CS(=O)(=O)c1cccc(-c2cc(N3C[C@H](N)[C@@H](c4cc(F)c(F)cc4F)CC3=O)ncn2)c1`, the Ki at Dipeptidyl peptidase 8 and at Dipeptidyl peptidase 9 was more than 30 µM in each case. The clearance in data set [1] was 3.17 mL/min/kg. The Vd in data set [2] was 1.28 L/kg. In data set [3], this compound had a Cmax of 2000 ng/mL. The same compound showed a half-life in data set [4] of 7.8 h. In the data set with Rattus norvegicus, this compound had an AUC of 24400 ng·h/mL. For the same compound, the bioavailability in data set [5] stood at 90.3%.

`N[C@H]1CN(c2cc(N3CC[C@@H](O)C3)ncn2)C(=O)C[C@@H]1c1cc(F)c(F)cc1F` registered a Ki at Dipeptidyl peptidase 8 of more than 30 µM.

The compound `CS(=O)(=O)c1cccc(CCN2C[C@H](N)[C@@H](c3cc(F)c(F)cc3F)CC2=O)c1` showed a clearance in data set [1] of 30.2 mL/min/kg. The Vd in data set [2] is 1.24 L/kg. This compound registered a Cmax in data set [3] of 710 ng/mL. Also, in data set [4], the half-life is 1.8 h. In addition, the AUC in the data set on Rattus norvegicus turned out to be 771 ng·h/mL. The bioavailability in data set [5] was found to be 27.6%.

In data set [1], `Cl.N[C@H]1CN(CCc2ccc3c(c2)OCO3)C(=O)C[C@@H]1c1cc(F)c(F)cc1F` showed a clearance of 36.3 mL/min/kg. In addition, the Vd in data set [2] was 1.04 L/kg. The compound further had a maximum concentration (Cmax) in data set [3] of 192 ng/mL. In addition, the half-life in data set [4] is 0.42 h. Moreover, in the data set with Rattus norvegicus, the AUC turned out to be 223 ng·h/mL. In addition, the bioavailability in data set [5] worked out at 9%.
